This note sets out measurements from ChEMBL document CHEMBL1955761, “Privileged scaffolds or promiscuous binders: a comparative study on rhodanines and related heterocycles in medicinal chemistry” (J Med Chem, 2012).

Calls of active or inactive are those of the source.

The subject of experiment [1] is Escherichia coli. Kind of experiment: Inhibition of Escherichia coli MetAP at 10 uM after 15 mins by fluorescence analysis.
Experiment [2] has as its system Escherichia coli. Kind of experiment: Inhibition of Escherichia coli MurA using PEP as substrate assessed as inorganic phosphate release at 25 uM preincubated for 10 mins measured after 60 mins […].
For a further experiment, the system named is Dengue virus. Briefly: Inhibition of Dengue virus NS2B-NS3 protease using Abz-NleKRRS-3-(NO2)Y as substrate at 50 uM preincubated for 15 mins measured every sec for 15 mins by fluorimetric analysis.
The target of a further experiment is Prothrombin (Bos taurus) (UniProt P00735). Kind of experiment: Inhibition of bovine plasma thrombin using Boc-Val-Pro-Arg-AMC as substrate at 25 uM preincubated for 15 mins measured after 10 mins by fluorimetric assay. In a few lines:
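Purchased bovine plasma thrombin at 10 nM final, preincubated 15 min with 25 μM inhibitor; reaction started with 50 μM substrate. Buffer 50 mM Tris-HCl pH 7.5, 150 mM NaCl, 0.05% Tween 20. Triplicate, averaged.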

The inhibition is the percentage by which the read-out fell short of the control. On to `O=C1NC(=O)/C(=C/c2sccc2Br)N1`, for which the inhibition result with Escherichia coli [1] and with Escherichia coli [2] was “inactive” throughout. For the same compound, the inhibition in the experiment with Dengue virus was 13%; on Prothrombin (Bos taurus), 16%.

Consider `O=C1NC(=O)/C(=C/c2sccc2Cl)N1`, for which the inhibition entry in the experiment with Escherichia coli [1], in the experiment with Escherichia coli [2], in the experiment with Dengue virus and on Prothrombin (Bos taurus) was “inactive” throughout.

With `COc1cc(/C=C2\NC(=O)NC2=O)ccc1O`, the inhibition result in the experiment with Escherichia coli [1] and at Prothrombin (Bos taurus) was “inactive” throughout. In addition, the results for the inhibition in the experiment on Escherichia coli [2] and with Dengue virus were 17% and 13%, respectively.

As to `COc1ccc(/C=C2\SC(=S)NC2=O)cc1`, the inhibition entry with Escherichia coli [1] and with Escherichia coli [2] was “inactive” throughout. Also, the results for the inhibition with Dengue virus and against Prothrombin (Bos taurus) were 42% and 16%, respectively.

Turning to `O=C1NC(=O)C(Cc2ccc(O)c(O)c2)N1` (stereo unspecified), the inhibition with Escherichia coli [1] was 84%; in the experiment with Escherichia coli [2], 79%. Besides, the inhibition entry in the experiment on Dengue virus and at Prothrombin (Bos taurus) was “inactive” each time.

In the case of `C/C(=C1/SC(=S)NC1=O)c1ccc(F)cc1`, the inhibition result in the experiment on Escherichia coli [1] and with Dengue virus was “inactive” in each case. Moreover, the inhibition in the experiment with Escherichia coli [2] was found to be 69%; on Prothrombin (Bos taurus), 20%.

Consider `O=C1NC(=S)N/C1=C\c1ccco1`, for which, in the experiment on Escherichia coli [1], the inhibition result was “inactive”. Moreover, the inhibition came to 22% in the experiment with Escherichia coli [2], 46% with Dengue virus and 14% on Prothrombin (Bos taurus).

Turning to `O=C1NC(=S)N/C1=C\c1sccc1Br`, the inhibition result in the experiment on Escherichia coli [1] is “inactive”. The inhibition in the experiment with Escherichia coli [2] came out at 31%; in the experiment on Dengue virus, 44%; at Prothrombin (Bos taurus), 11%.

As for `O=C1NC(=S)S/C1=C\c1ccc(Br)s1`, in the experiment with Escherichia coli [1], the inhibition result was “inactive”. Also, the inhibition in the experiment on Escherichia coli [2] was found to be 21%; in the experiment on Dengue virus it was 50%; against Prothrombin (Bos taurus) it was 22%.

On to `CN(C)c1ccc(/C=C2\NC(=S)NC2=O)cc1`, for which the inhibition in the experiment with Escherichia coli [1] stood at 75%; with Escherichia coli [2], 51%; in the experiment on Dengue virus, 42%; at Prothrombin (Bos taurus) it was 25%.

In the case of `O=C1NC(=O)/C(=C/C=C/c2ccco2)S1`, the inhibition in the experiment on Escherichia coli [1] came to 12%; with Escherichia coli [2], 24%; at Prothrombin (Bos taurus) it was 24%. Further, the inhibition entry in the experiment with Dengue virus is “inactive”.

Regarding `O=C1NC(=O)/C(=C/c2ccc(O)cc2)N1`, the inhibition entry with Escherichia coli [1] and in the experiment with Escherichia coli [2] was “inactive” throughout. Further, the values for the inhibition with Dengue virus and at Prothrombin (Bos taurus) were 26% and 14%, respectively.

Take `O=C1NC(=O)/C(=C/c2cccs2)N1`: the inhibition result in the experiment with Escherichia coli [1] and in the experiment on Escherichia coli [2] was “inactive” throughout. Also, the values for the inhibition in the experiment on Dengue virus and against Prothrombin (Bos taurus) were 16% and 22%, respectively.

In the case of `O=C1NC(=O)/C(=C/c2ccco2)S1`, the inhibition entry in the experiment with Escherichia coli [1] was “inactive”. Besides, the inhibition is 41% with Escherichia coli [2], 20% in the experiment on Dengue virus and 19% at Prothrombin (Bos taurus).

In the case of `COc1ccc(/C=C/C=C2\NC(=S)NC2=O)cc1`, the inhibition with Escherichia coli [1] turned out to be 27%; with Escherichia coli [2], 48%; in the experiment with Dengue virus it was 13%; against Prothrombin (Bos taurus), 18%.

Consider `O=C1NC(=S)N[C@H]1Cc1ccc(O)cc1`, for which the inhibition entry with Escherichia coli [1], in the experiment with Escherichia coli [2], in the experiment with Dengue virus and on Prothrombin (Bos taurus) was “inactive” throughout.

Consider `C/C(=C1/NC(=S)NC1=O)c1ccc(C2CCCCC2)cc1`, for which the inhibition was 58% in the experiment with Escherichia coli [1], 13% in the experiment on Escherichia coli [2] and 12% with Dengue virus. Besides, the inhibition result at Prothrombin (Bos taurus) was “inactive”.

Turning to `COc1cccc(/C=C2\SC(=S)NC2=O)c1`, the inhibition result in the experiment with Escherichia coli [1] is “inactive”. The inhibition in the experiment with Escherichia coli [2] is 10%; in the experiment with Dengue virus, 33%; at Prothrombin (Bos taurus), 11%.

For the compound `O=C1NC(=O)/C(=C/c2ccccn2)S1`, the values for the inhibition in the experiment with Escherichia coli [1], in the experiment with Dengue virus and at Prothrombin (Bos taurus) were 12%, 15% and 29%, respectively. For the same compound, the inhibition result in the experiment on Escherichia coli [2] is “inactive”.
